Results: ChEMBL document CHEMBL1833901, “MDM2-p53 protein-protein interaction inhibitors: a-ring substituted isoindolinones” (Bioorg Med Chem Lett, 2011)
Activity calls are given as the source filed them. The calls are words filed in the database; no cut-off is given here.

Legend:
[1] = target: Tumour suppressor p53/oncoprotein Mdm2 (Homo sapiens, UniProt Q00987); experiment: Inhibition of human MDM2-p53 interaction after 20 mins by […] method; format: protein assay
SJSA-1 [2] = experiment: Growth inhibition of human SJSA1 cells expressing MDM2 by SRB assay; format: functional
Outline: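 Growth inhibition assayed in the MDM2-amplified cell line SJSA-1. Values are the mean of at least three determinations ± SE.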

A2780 = experiment: Growth inhibition of human A2780 cells expressing MDM2 by SRB assay; format: functional
HCT-116 [3] = experiment: Growth inhibition of p53 deficient human HCT116 cells expressing MDM2 by SRB assay; format: functional
HCT-116 [4] = experiment: Growth inhibition of human HCT116 cells expressing MDM2 by SRB assay; format: functional
[5] = Growth inhibition of human A2780/CP70 cells expressing isogenically paired p53 mutant by SRB assay; format: functional
SJSA-1 [6] = experiment: Increase of P53 expression in human SJSA1 cells after 6 hrs by Western blotting; format: functional, cell-based
SJSA-1 [7] = experiment: Increase of MDM2 expression in human SJSA1 cells after 6 hrs by Western blotting; format: functional, cell-based
SJSA-1 [8] = experiment: Increase of P21 protein level in human SJSA1 cells after 6 hrs by Western blotting; format: functional, cell-based
SJSA-1 [9] = experiment: Increase of P53 expression in human SJSA1 cells at 5 to 10 uM after 6 hrs by Western blotting; format: functional, cell-based
SJSA-1 [10] = experiment: Increase of MDM2 expression in human SJSA1 cells at 5 to 10 uM after 6 hrs by Western blotting; format: functional, cell-based
SJSA-1 [11] = experiment: Increase of P21 protein level in human SJSA1 cells at 5 to 10 uM after 6 hrs by Western blotting; format: functional, cell-based

Tumour suppressor p53/oncoprotein Mdm2, sequence (P04637 whole entry): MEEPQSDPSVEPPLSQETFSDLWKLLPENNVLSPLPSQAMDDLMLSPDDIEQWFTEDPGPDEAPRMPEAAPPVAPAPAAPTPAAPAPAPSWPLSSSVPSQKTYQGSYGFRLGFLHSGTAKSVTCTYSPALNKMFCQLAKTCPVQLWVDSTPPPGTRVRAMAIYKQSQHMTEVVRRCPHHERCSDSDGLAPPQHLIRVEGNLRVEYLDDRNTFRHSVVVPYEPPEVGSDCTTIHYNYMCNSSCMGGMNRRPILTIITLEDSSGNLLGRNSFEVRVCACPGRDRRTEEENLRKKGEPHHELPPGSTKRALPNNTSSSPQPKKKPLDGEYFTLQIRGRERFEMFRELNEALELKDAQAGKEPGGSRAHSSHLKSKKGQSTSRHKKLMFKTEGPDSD
Tumour suppressor p53/oncoprotein Mdm2, sequence (Q00987 whole entry): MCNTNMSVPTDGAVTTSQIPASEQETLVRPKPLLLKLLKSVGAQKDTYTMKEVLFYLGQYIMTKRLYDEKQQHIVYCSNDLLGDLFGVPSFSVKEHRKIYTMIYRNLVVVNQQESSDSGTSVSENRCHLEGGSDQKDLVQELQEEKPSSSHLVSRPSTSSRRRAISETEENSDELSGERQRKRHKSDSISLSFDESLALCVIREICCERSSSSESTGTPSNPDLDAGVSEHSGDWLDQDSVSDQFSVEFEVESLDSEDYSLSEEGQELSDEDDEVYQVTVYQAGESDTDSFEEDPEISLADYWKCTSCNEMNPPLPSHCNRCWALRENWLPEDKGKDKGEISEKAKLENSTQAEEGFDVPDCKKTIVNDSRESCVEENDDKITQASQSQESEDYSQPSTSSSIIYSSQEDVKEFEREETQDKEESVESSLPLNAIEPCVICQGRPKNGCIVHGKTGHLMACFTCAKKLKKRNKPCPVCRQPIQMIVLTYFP

Compound: O=C1c2cccc(Cl)c2C(OCC2(CO)CC2)(c2ccc(Cl)cc2)N1Cc1ccc(S(=O)(=O)C(F)(F)F)cc1 (stereo not drawn)
- IC50 [1]: 9 µM

Compound: O=C1C2=C(CCCC2)C(OCC2(CO)CC2)(c2ccc(Cl)cc2)N1Cc1ccc([N+](=O)[O-])cc1 (stereo not drawn)
- IC50 [1]: 3.47 µM

Compound: CC1=C(C)C(OCC2(CO)CC2)(c2ccc(Cl)cc2)N(Cc2ccccc2)C1=O (stereo not drawn)
- IC50 [1]: 3.45 µM

Compound: CCCN1C(=O)C(C)=C(C)C1(OCC1(CO)CC1)c1ccc(Cl)cc1 (stereo not drawn)
- IC50 [1]: 8.9 µM

Compound: CC(C)(C)C[C@H]1N[C@@H](C(=O)NCCN2CCOCC2)[C@H](c2cccc(Cl)c2F)[C@@]12C(=O)Nc1cc(Cl)ccc12
- GI50 (SJSA-1 [2]; Homo sapiens, SJSA-1): 0.55 µM
- GI50 (A2780; Homo sapiens, A2780): 1.19 µM
- GI50 (HCT-116 [3]; Homo sapiens, HCT-116): 11.8 µM
- GI50 (HCT-116 [4]; Homo sapiens, HCT-116): 1.3 µM
- GI50 ([5]; Homo sapiens, A2780/CP70): 15.1 µM

Compound: O=C1c2cccc(Cl)c2C(OCC2(CO)CC2)(c2ccc(Cl)cc2)N1Cc1ccc([N+](=O)[O-])cc1 (racemic) [listing 1 of 2 here]
- GI50 (SJSA-1 [2]): 6 µM
- GI50 (A2780): 4.2 µM
- GI50 (HCT-116 [3]): 14.9 µM
- GI50 (HCT-116 [4]): 6 µM
- GI50 [5]: 15.9 µM

Compound: O=C1c2cccc(Cl)c2C(OCC2(CO)CC2)(c2ccc(Cl)cc2)N1Cc1ccc([N+](=O)[O-])cc1 (racemic) [listing 2 of 2 here]
- Activity (SJSA-1 [6]): Dose-dependent effect
- Activity (SJSA-1 [7]): Dose-dependent effect
- Activity (SJSA-1 [8]): Dose-dependent effect

Compound: O=C1c2cccc(Cl)c2C(OCC2(CO)CC2)(c2ccc(Cl)cc2)N1Cc1ccc([N+](=O)[O-])cc1 (single isomer, unassigned; (+)) [listing 1 of 2 here]
- GI50 (SJSA-1 [2]): 12.2 µM
- GI50 (A2780): 7.7 µM
- GI50 (HCT-116 [3]): 14.4 µM
- GI50 (HCT-116 [4]): 12.3 µM
- GI50 [5]: 14.5 µM

Compound: O=C1c2cccc(Cl)c2C(OCC2(CO)CC2)(c2ccc(Cl)cc2)N1Cc1ccc([N+](=O)[O-])cc1 (single isomer, unassigned; (+)) [listing 2 of 2 here]
- Activity (SJSA-1 [9]): inactive
- Activity (SJSA-1 [10]): inactive
- Activity (SJSA-1 [11]): inactive

Compound: O=C1c2cccc(Cl)c2C(OCC2(CO)CC2)(c2ccc(Cl)cc2)N1Cc1ccc([N+](=O)[O-])cc1 (single isomer, unassigned; (-)) [listing 1 of 2 here]
- GI50 (SJSA-1 [2]): 3.7 µM
- GI50 (A2780): 3.3 µM
- GI50 (HCT-116 [3]; Homo sapiens, HCT-116): 12.5 µM
- GI50 (HCT-116 [4]): 3.7 µM
- GI50 ([5]; Homo sapiens, A2780/CP70): 13.6 µM

Compound: O=C1c2cccc(Cl)c2C(OCC2(CO)CC2)(c2ccc(Cl)cc2)N1Cc1ccc([N+](=O)[O-])cc1 (single isomer, unassigned; (-)) [listing 2 of 2 here]
- Activity (SJSA-1 [6]): Dose-dependent effect
- Activity (SJSA-1 [7]): Dose-dependent effect
- Activity (SJSA-1 [8]): Dose-dependent effect

Compound: COc1ccc(C2=N[C@@H](c3ccc(Cl)cc3)[C@@H](c3ccc(Cl)cc3)N2C(=O)N2CCNC(=O)C2)c(OC(C)C)c1 [NUTLIN-3]
- GI50 (SJSA-1 [2]; Homo sapiens, SJSA-1): 1.3 µM
- GI50 (A2780; Homo sapiens, A2780): 1.6 µM
- GI50 (HCT-116 [3]; Homo sapiens, HCT-116): 25.6 µM
- GI50 (HCT-116 [4]; Homo sapiens, HCT-116): 2.1 µM
- GI50 ([5]; Homo sapiens, A2780/CP70): 20.4 µM
